Source: ChEMBL document CHEMBL1158803, “Xanthone and sesquiterpene derivatives from the fruits of Garcinia scortechinii” (2005)
≈ marks a conversion by molar mass, not a printed value.

Tested on: Staphylococcus aureus
Assay: Antibacterial activity against methicillin-resistant Staphylococcus aureus after 18 hrs by agar microdilution method
Assay type: functional
In short: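 Agar microdilution; compounds in DMSO, serial 2-fold dilutions mixed 1:100 into melted Mueller-Hinton agar, final 128 to 0.03 µg/mL. Clinical MRSA isolate (Songklanakarin Hospital) inoculum spotted on agar wells, incubated 35 °C for 18 h. MIC taken as lowest concentration inhibiting visible growth. Vancomycin positive control; DMSO-agar growth control.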

SMILES | MIC
CO[C@]12C=C3C(=O)c4c(O)c(CC=C(C)C)c5c(c4O[C@]34[C@H](C1)[C@](C)(CO)O[C@]4(CC=C(C)C)C2=O)C(C)(C)[C@@H](C)O5 | > 221 µM
C=C(C)C(O)Cc1c(O)c2c(c3c1O[C@H](C)C3(C)C)O[C@@]13C(=C[C@@]4(OC)C[C@@H]1C(C)(C)O[C@]3(C/C=C(/C)C(=O)O)C4=O)C2=O (stereo partly specified) [SCORTECHINONE R] | > 210 µM
CC(C)=CCc1c2c(c3oc4c(C(C)(C)O)cc(O)cc4c(=O)c3c1O)C(C)(C)[C@@H](C)O2 [SCORTECHINONE U] | > 292 µM
C=C(C)C(O)Cc1c(O)c2c(c3c1O[C@H](C)C3(C)C)O[C@@]13[C@@H]4C[C@@](OC)(C(=O)[C@@]1(C/C=C(/C)C(=O)O)OC4(C)C)[C@@H](OC)[C@@H]3C2=O (stereo partly specified) [SCORTECHINONE S] | 100 µM (≈ 64.1 µg/mL)
CO[C@]12C=C3C(=O)c4c(O)c(CC=C(C)C)c5c(c4O[C@]34[C@H](C1)C(C)(C)O[C@]4(C/C=C(/C)C(=O)O)C2=O)C(C)(C)[C@H](C)O5 [SCORTECHINONE B] | 3.38 µM (≈ 2 µg/mL)
COC1Cc2c(oc3c(CC=C(C)C)c4c(c(O)c3c2=O)C(C)(C)C(C)O4)C2=C1[C@@](C/C=C(\C)C(=O)O)(C(=O)O)OC2(C)C (stereo partly specified) [SCORTECHINONE X] | > 210 µM
CO[C@H]1[C@@H]2C(=O)c3c(O)c(CC=C(C)C)c4c(c3O[C@]23[C@@H]2C[C@@]1(OC)C(=O)[C@@]3(C/C=C(\C)C=O)OC2(C)C)C(C)(C)[C@@H](C)O4 [SCORTECHINONE T] | > 105 µM
COc1cc2c(=O)c3c(O)c4c(c(CC=C(C)C)c3oc2c2c1[C@@](C/C=C(\C)C(=O)O)(C(=O)O)OC2(C)C)OC(C)C4(C)C (stereo partly specified) [SCORTECHINONE W] | 52.8 µM (≈ 32 µg/mL)
CO[C@H]1[C@@H]2C(=O)c3c(O)c(CC=C(C)C)c4c(c3O[C@]23[C@@H]2C[C@@]1(OC)C(=O)[C@@]3(C/C=C(/C)C(=O)O)OC2(C)C)C(C)(C)[C@@H](C)O4 [SCORTECHINONE I] | 12.8 µM (≈ 8 µg/mL)
COc1cc2c(=O)c3c(O)c(CC=C(C)C)c4c(c3oc2c2c1[C@@](C/C=C(\C)C(=O)O)(C(=O)O)OC2(C)C)C(C)(C)[C@@H](C)O4 [SCORTECHINONE V] | 106 µM (≈ 64.3 µg/mL)
CN[C@H](CC(C)C)C(=O)N[C@H]1C(=O)N[C@@H](CC(N)=O)C(=O)N[C@H]2C(=O)N[C@H]3C(=O)N[C@H](C(=O)N[C@H](C(=O)O)c4cc(O)cc(O)c4-c4cc3ccc4O)[C@H](O)c3ccc(c(Cl)c3)Oc3cc2cc(c3O[C@@H]2O[C@H](CO)[C@@H](O)[C@H](O)[C@H]2O[C@H]2C[C@](C)(N)[C@H](O)[C@H](C)O2)Oc2ccc(cc2Cl)[C@H]1O [VANCOMYCIN] | 1.38 µM (≈ 2 µg/mL)
